Sampled rows, rich in hits. Any-hit rate of the full collection: about 2.6%.
CHT PAM = allosterically activates the human high affinity choline transporter; Q9GZV3; CHT-expressing cells, membrane potential dye, choline EC20; hits give high values; LV-AA mutant CHT in HEK293 cells; B-score at 10 µM; 0.49% of 310,000 active; AID 488977;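 active = initial fluorescence not abnormally high and integrated response B-score, plate-corrected, over 3 SD above library mean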
CHT inh = human CHT choline transport inhibition; Q9GZV3; B-score at 10 µM; CHT-expressing cells, membrane potential dye, choline response; hits give low values; 0.86% of 310,000 active; AID 488975;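 active = B-score over 3 SD under the library average, and starting fluorescence ratio not unusually high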;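 note: choline stimulus applied at its EC90 after an EC20 pre-addition; B-score computed on integrated fluorescence ratio after choline addition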
Cl transport mod = KCC2 (human) Cl- transport modulation; KCC2 cells, thallium flux FluoZin-2 fluorescence; B-score of Tl+ flux slope (higher = more flux/activation; lower = inhibition) at 10 µM; 2.2% of 190,000 active; AID 1456;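 active = thallium flux slope and its plate-corrected score both differing from the plate sample mean at a set confidence after two filtering rounds, in either direction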;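 note: slope of fluorescence scaled to starting intensity during 10 to 20 s after thallium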
Rad51 HR inh = blocks human Rad51 in homologous recombination. inhibition, % at 10 µM. Q06609. hRad51 DNA strand exchange, fluorescence dequenching. 0.085% of 200,000 active. AID 1385;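 active = inhibition above 40% at the single screening dose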;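 note: 0% = DMSO control wells and 100% = blanks with heterologous ssDNA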
Target sequence (Q06609 whole entry, looked up): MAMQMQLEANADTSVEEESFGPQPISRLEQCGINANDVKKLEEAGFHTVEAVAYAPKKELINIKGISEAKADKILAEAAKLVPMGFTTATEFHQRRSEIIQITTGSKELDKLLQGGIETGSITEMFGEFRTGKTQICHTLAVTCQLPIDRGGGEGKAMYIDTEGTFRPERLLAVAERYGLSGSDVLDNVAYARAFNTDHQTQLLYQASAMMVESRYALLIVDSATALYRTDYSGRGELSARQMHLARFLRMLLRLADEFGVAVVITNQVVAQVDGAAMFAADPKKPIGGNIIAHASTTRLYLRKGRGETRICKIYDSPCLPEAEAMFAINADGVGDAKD
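material = hRad51 filaments on single-stranded DNA | timing = filaments 15 min 37 °C, then compound 30 min | signal = FRET fluorescence dequenching, excitation 485 nm, emission 520 nm | benchmarks = control wells and blank wells on each plate | evaluation = percent inhibition relative to plate controls and blanks | compound = 10 µM final, single point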
CHT act confirm = confirmation of human choline transporter (CHT) activators. shares compounds with CHT PAM. CHT-expressing cells, membrane potential dye fluorescence (FDSS); % of choline EC20–EC90 response window; HEK293 expressing CHT LV-AA mutant; choline added at its EC20. activation, % at 10 µM. 91% of 2,500 active;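 active = primary screen active, with duplicate mean activation above negative control mean plus 3 SD, cut at about 11% in these data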
HEK293 MP dye = activity in parental HEK293 cells lacking CHT. shares compounds with CHT PAM. membrane potential dye fluorescence (FDSS); measured after EC20 choline addition. ratio readout change at 10 µM, hits read low. 62% of 2,500 active;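 active = duplicate-averaged ratio beyond 3 SD from buffer wells, up or down, though filed actives are nearly all decreases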
The depositor's hits bear a star.

For CC(NCc1cc(Br)ccc1OCC(=O)NCc1ccccc1)c1ccccc1 (stereo unspecified) the results were CHT PAM inactive, CHT inh inactive, Cl transport mod -1, Rad51 HR inh 1, CHT act confirm -2 and HEK293 MP dye inactive.
COc1nnc(-c2ccc(N3CCOCC3)c(NC(=O)C3CCCCC3)c2)c2ccccc12 was read as CHT PAM inactive, CHT inh inactive, Cl transport mod -0.62, Rad51 HR inh -6, CHT act confirm 7 and HEK293 MP dye inactive.
For Cc1cc(C[n+]2ncsc2N)c2ncccc2c1 the results were CHT PAM inactive, CHT inh inactive, Cl transport mod 1.1, Rad51 HR inh -9, CHT act confirm 73* and HEK293 MP dye -23*.
`O=C(Cc1ccc(Cl)cc1Cl)OCC(=O)N1CCN(C(=O)c2ccco2)CC1` gave CHT PAM inactive, CHT inh inactive, Cl transport mod -1.1 and Rad51 HR inh -21.
For CCN(CC)CCn1c(NCc2nc3ccccc3n2Cc2ccccc2)nc2ccccc21 the results were CHT PAM 7.7*, CHT inh inactive, Cl transport mod 0.13, Rad51 HR inh -11, CHT act confirm 44* and HEK293 MP dye inactive.
For O=C(Cc1csc(Nc2nc(=S)[nH]c3ccccc23)n1)NCc1ccccc1Cl the results were CHT PAM inactive, CHT inh inactive, Cl transport mod 2 and Rad51 HR inh 0.
CCSc1nc(C)cc(Oc2ccc(=O)n(C)n2)n1 was read as CHT PAM inactive, CHT inh inactive and Rad51 HR inh -3.
COC(=O)c1ccc(N2CCN(C)CC2)c(NC(=O)c2cccs2)c1 was read as CHT PAM 6.7*, CHT inh inactive, CHT act confirm 33* and HEK293 MP dye -71*.
CCOc1ccc(S(=O)(=O)N2c3ccccc3CC2C)cc1 (stereo unspecified) was read as CHT PAM inactive, CHT inh inactive, Cl transport mod -1.3, Rad51 HR inh -12, CHT act confirm 39* and HEK293 MP dye inactive.
COc1ccc(C2=CSC3=NCCN23)cc1Br was read as CHT PAM 6.6*, CHT inh inactive, CHT act confirm 29* and HEK293 MP dye -47*.
CC(Sc1ncc(C(F)(F)F)cc1Cl)C(=O)NCC1CCCO1 (stereo unspecified) was read as CHT PAM inactive, CHT inh inactive and Cl transport mod 0.51.
CC(C)(C)C(=O)COC(=O)c1ccc(N)c([N+](=O)[O-])c1 was read as CHT PAM inactive, CHT inh inactive and Cl transport mod -0.63.
Screening FC(F)(F)c1ccccc1-n1ccnc1 returned CHT PAM inactive and CHT inh inactive.
For CCC(=O)N(CCC(c1ccc(C)cc1)c1ccco1)Cc1ccco1 (stereo unspecified) the results were CHT PAM 8.7*, CHT inh inactive, Cl transport mod -1.3, Rad51 HR inh 0, CHT act confirm 40* and HEK293 MP dye inactive.
For CCOC(=O)c1cc(-c2csc(Nc3c(C)cc(C)cc3C)n2)on1 the results were CHT PAM inactive, CHT inh inactive, Cl transport mod 0.02 and Rad51 HR inh 19.
For Clc1cnc(N/N=C/c2ccncc2)c(Cl)c1 the results were CHT PAM inactive, CHT inh inactive, CHT act confirm 37* and HEK293 MP dye -44*.
Screening O=c1c2ccccc2nc2n1C(CSCc1ccc(Cl)cc1)CS2 (stereo unspecified) returned CHT PAM 8.2*, CHT inh inactive, Cl transport mod -1.7, Rad51 HR inh 0, CHT act confirm 11* and HEK293 MP dye inactive.
For Cc1ccc(NC(=O)CCSc2ccccc2)c(C)c1 the results were CHT PAM inactive, CHT inh inactive, Cl transport mod -0.21 and Rad51 HR inh 0.
Screening CN1CCN(c2ccc(S(=O)(=O)N3CCCCC3)cc2NC(=O)c2ccc(C#N)cc2)CC1 returned CHT PAM inactive, CHT inh inactive, Cl transport mod 1.2, Rad51 HR inh 5, CHT act confirm 2 and HEK293 MP dye inactive.
For CN1CCN(C(=O)c2ccc(CSc3nc4ccncc4n3Cc3ccc(F)cc3)cc2)CC1 the results were CHT PAM inactive, CHT inh inactive, Cl transport mod -0.06 and Rad51 HR inh 5.
`O=C1C2C3C=CC(C4CC34)C2C(=O)N1CCCCN1CCN(c2ccc(F)cc2)CC1` (stereo unspecified) gave CHT PAM inactive and CHT inh inactive.
For C=CCn1c(Cc2cccs2)nnc1SCC(=O)Nc1ccc(OC)c(OC)c1 the results were CHT PAM inactive, CHT inh inactive, Cl transport mod -0.64 and Rad51 HR inh 3.
For Cc1cccc2c3c([nH]c12)CCNC3 the results were CHT PAM inactive and CHT inh inactive.
Cc1cc(C)cc(-n2c(C)cc(/C=C3\C(=N)N4N=C(CC(C)C)SC4=NC3=O)c2C)c1 was read as CHT PAM inactive, CHT inh inactive, Cl transport mod 0.93 and Rad51 HR inh 0.
COC(=O)C1CN(C(=O)C(C)Oc2ccc(C(C)C)cc2)c2ccccc2O1 (stereo unspecified) was read as CHT PAM inactive, CHT inh inactive, CHT act confirm 18* and HEK293 MP dye inactive.
Screening CCCCCC1(C)NC(=S)N(c2ccccc2)N1 (stereo unspecified) returned CHT PAM inactive, CHT inh inactive, Cl transport mod -0.27 and Rad51 HR inh 20.
Screening Cc1ccc(S(=O)(=O)/C(C#N)=C/c2c(N3CCN(C)CC3)nc3c(C)cccn3c2=O)cc1 returned CHT PAM 7.4*, CHT inh inactive, Rad51 HR inh -11, CHT act confirm 50* and HEK293 MP dye -46*.
Cc1cc(NCCN(C)C)n2nc(-c3cccs3)cc2n1 was read as CHT PAM 10*, CHT inh inactive, Cl transport mod -0.34, Rad51 HR inh -11, CHT act confirm 47* and HEK293 MP dye -89*.
O=C(c1ccc(S(=O)(=O)N2CCOCC2)cc1)N1CCc2ccccc2C1 was read as CHT PAM inactive, CHT inh inactive, Cl transport mod -0.97 and Rad51 HR inh -1.
For Cn1c(=O)c([N+](=O)[O-])c(NCCCn2ccnc2)c2ccccc21 the results were CHT PAM inactive, CHT inh inactive, Cl transport mod 0.2, Rad51 HR inh 23, CHT act confirm 58* and HEK293 MP dye -55*.
`COC(=O)c1cc2c(=O)n3ccccc3nc2n(Cc2cccnc2)c1=N` gave CHT PAM 6.8*, CHT inh inactive, Cl transport mod 0.26, Rad51 HR inh 1, CHT act confirm 40* and HEK293 MP dye -55*.
Screening COCCn1c(Cc2ccccc2)nnc1SCc1ccc([N+](=O)[O-])cc1 returned CHT PAM inactive, CHT inh inactive, Cl transport mod -0.15, Rad51 HR inh -7, CHT act confirm 21* and HEK293 MP dye inactive.
For CCCNC(=O)c1cn(CC)c2cc(N3CCN(C)CC3)c(F)cc2c1=O the results were CHT PAM inactive, CHT inh inactive, Cl transport mod 0.024 and Rad51 HR inh 5.

Screens: PubChem BioAssay, several laboratories
